Experimental data pooled from the literature.
Each line is one published result; the experiments were not run side by side.
Target: Receptor-interacting serine/threonine-protein kinase 1 (RIPK1, Homo sapiens, UniProt Q13546)
One construct used (Q13546 1-671): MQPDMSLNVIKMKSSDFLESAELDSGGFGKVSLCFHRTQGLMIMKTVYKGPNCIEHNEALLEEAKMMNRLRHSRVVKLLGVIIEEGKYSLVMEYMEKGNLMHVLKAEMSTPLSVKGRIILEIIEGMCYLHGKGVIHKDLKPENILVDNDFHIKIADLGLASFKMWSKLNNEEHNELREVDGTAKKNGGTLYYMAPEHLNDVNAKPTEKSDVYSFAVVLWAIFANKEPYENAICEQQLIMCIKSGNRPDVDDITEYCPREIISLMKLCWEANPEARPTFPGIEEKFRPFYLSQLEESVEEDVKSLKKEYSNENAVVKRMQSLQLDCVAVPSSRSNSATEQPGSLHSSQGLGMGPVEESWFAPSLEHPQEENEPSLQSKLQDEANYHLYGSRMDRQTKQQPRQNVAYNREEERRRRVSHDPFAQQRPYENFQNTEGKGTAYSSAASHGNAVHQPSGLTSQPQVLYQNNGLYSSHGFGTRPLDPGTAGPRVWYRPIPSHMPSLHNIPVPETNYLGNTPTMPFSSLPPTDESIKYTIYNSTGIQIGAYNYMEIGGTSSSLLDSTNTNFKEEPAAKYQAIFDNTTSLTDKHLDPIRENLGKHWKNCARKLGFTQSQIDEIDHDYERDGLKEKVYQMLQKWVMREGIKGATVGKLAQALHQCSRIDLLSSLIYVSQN

| SMILES | effect on | method | tested at | remaining binding |
| --- | --- | --- | --- | --- |
| CN(c1nccc(-c2cnn3ncccc23)n1)C1CC1 | binding |  | 1 µM | 100% |
| Nc1ncc2c(n1)-c1c([nH]c3ccc(C#CC4CC4)cc13)CCCC2 | binding | competition with immobilised ligand | 1 µM | 100% |
| O=C(Nc1c[nH]nc1C(=O)NC1CCNCC1)c1cc(F)cc(F)c1 | binding | competition with immobilised ligand | 1 µM | 100% |
| FC(F)(F)Oc1cccc(-c2cnc3ccc(-c4ccncc4)nn23)c1 | binding | competition with immobilised ligand | 5 µM | 81% |
| O=C(c1ccc(Nc2nccc(-c3cc4ccccc4s3)n2)cc1)N1CCC(N2CCCC2)CC1 | binding | competition with immobilised ligand | 1 µM | 23% |
| COc1cnc(Nc2cccc(S(N)(=O)=O)c2)nc1N1CCN(c2ccccc2)C(=O)C1 | binding | competition with immobilised ligand | 1 µM | 100% |
| CN(C)c1ncnc(-c2ccc3nc(Nc4cc(CN5CCN(C(=O)CC(F)(F)F)CC5)ccn4)[nH]c3c2)c1Cl | cell-free assay | competition with immobilised ligand | 1 µM | 93% |
| O=C(c1ccc(Nc2ncc(Cl)c(-c3cc4ccccc4s3)n2)cc1)N1CCC(N2CCCC2)CC1 | binding | competition with immobilised ligand | 1 µM | 2.5% |
| CC1CCCN1c1nccc(-c2cnn3ncccc23)n1 (stereo not shown) | binding |  | 1 µM | 100% |
| COc1ncc2cc3ccccc3nc2c1C#N | cell-free assay | competition with immobilised ligand | 5 µM | 100% |
| Cc1cnn2ncc(-c3ccnc(N(C)C)n3)c2c1 | binding |  | 1 µM | 100% |
| CCC(=O)N[C@H]1CC[C@@H](C(=O)N(C)c2ccc(-c3nc4ccccc4o3)cc2)C1 | cell-free assay | competition with immobilised ligand | 1 µM | 100% |
| C[C@@H]1CCN(c2nccc(-c3cnn4ncccc34)n2)C1 | binding |  | 1 µM | 100% |
| O=C1CCc2cc(Nc3cc(OC4CCOCC4)c([N+](=O)[O-])cc3Cl)ccc2N1 | cell-free assay | competition with immobilised ligand | 1 µM | 100% |
| COc1cnc(Nc2cccc(S(N)(=O)=O)c2)nc1N1CCN(c2ccccc2)CC1 | binding | competition with immobilised ligand | 1 µM | 100% |
| CCCOc1ccc([C@@H]2[C@@H](C(=O)O)[C@H](c3ccc4c(c3)OCO4)CN2CC(=O)Nc2c(CC)cccc2CC)cc1 | cell-free assay | competition with immobilised ligand | 1 µM | 55% |
| Cc1cnc(Nc2ccc(C(=O)N3CCC(N4CCCC4)CC3)cc2)nc1-c1cc2ccccc2s1 | binding | competition with immobilised ligand | 1 µM | 1% |
| Cc1c(C(=O)O)cc(-c2ccc(C3CCNCC3)cc2)c2ccc(-c3ccc(C(F)(F)F)cc3)cc12 | binding | competition with immobilised ligand | 1 µM | 100% |
| CN(C)c1nccc(-c2cnn3ncccc23)n1 | binding |  | 1 µM | 98% |
